Reference: the EternaBench riboswitch data

System: MS2 coat protein
Assay: apparent Kd, MS2 coat protein; higher = weaker binding; RNA-MaP array; FMN 200 µM where present
Method in brief: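 Green signal from SNAP-549-labelled MS2 coat protein was normalised to red-channel RNA signal and to the median Fmax of control clusters. The protein was titrated from 0.7 or 1.5 nM, doubling to 3 µM, without and then with constant ligand, over designs transcribed by stalled E. coli RNA polymerase on Illumina sequencing-chip clusters, in 100 mM Tris-HCl pH 7.5, 80 mM KCl, 4 mM MgCl2, BSA, DTT, yeast tRNA and Tween-20. The apparent Kd is the median of filtered per-cluster binding-curve fits.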

[1] = designed as: OFF switch for flavin mononucleotide, no ligand
[2] = ligand present: flavin mononucleotide, designed as: OFF switch for flavin mononucleotide
[3] = designed as: ON switch for flavin mononucleotide, no ligand
[4] = ligand present: flavin mononucleotide, designed as: ON switch for flavin mononucleotide

| Sequence | apparent Kd [1] [nM] | apparent Kd [2] [nM] | apparent Kd [3] [nM] | apparent Kd [4] [nM] |
| --- | --- | --- | --- | --- |
| UGUGGGUCCGUUAGGAUAUUUACAGGCAUGCCUGUAAAGAAGGAACAUGAGGAUCACCCAUGUUUGACAAAUUU | 16.9 | 39.8 | – | – |
| CCUCCCUGAGGAUAUCCACCCUCAUACAUGAGGAUCACCCAUGUUCAUCCCUGAGUACCCGGAGAAGGCAGAUUUC | 168 | 148 | – | – |
| AACAUGUCAGGAUAUGCGAAGGCGUCUGACAGACGAGGCUAGCAGAAGGGACAUGAGGAUCACCCAUGUAAAAA | 98.9 | 129 | – | – |
| AGCGUAUGAACAUGAGGAUCACCCAUGUAAACGGAAACGAAUGAGGAUAUCGAUAGCAAAGCUAUCGAGAAGGCAUGGGACGCU | – | – | 159 | 36.4 |
| CAGAAGUCAGGAUAUCCAUGGCGGCACUUGCGUGGUGGCGUGGAGAAGGGACAUGAGGAUCACCCAUGUAAAGA | 59.1 | 48.2 | – | – |
| CAAAGCAGUAAGGAUAUAUGGUAGCCAGUUACCGUAGAAGGUAUAACAUGAGGAUCACCCAUGUCCAUAUGAUU | 56.8 | 57.7 | – | – |
| CGCUACAGCCAGAAGGACAUGAGGAUCACCCAUGUAGGAUAUGGGAGACGCAGUCCCGUGUAGAGAAACUACGCUACUGUAGCG | – | – | 430 | 183 |
| UUAAAUCAUGUAGGAUAUGCAUGGCGAAGCUACGCAGAAGGACAUGAGGAUCACCCAUGUGCUAGCUACCGAGUACGGUGGCAA | 64.9 | 251 | – | – |
| GACAAGGGAGGAUAUGCACAAGGGAUAUCUGACAUGCCGAUACAUGAGGAUCACCCAUGUAGAAGGCCCGAAUA | 11.4 | 18.3 | – | – |
| UAUUAUGUUCGAGGAUAUCCGCGAUGCCGACCAGGAGAAGGCGAACAUGAGGAUCACCCAUGUUAUAGAUGACCGGUUACCAAA | 23.8 | 41.2 | – | – |
| UAGAAGUCAGGAUAUGCAUGGCGGGACUUGCGUCGUGGCGUGCAGAAGGGACAUGAGGAUCACCCAUGUAAAGA | 56.1 | 53.4 | – | – |
| AAGCUGUCAGGAUAUCGUUAAUUUAGUUGUUUGUAUUAGUUCGAGAAGGGACAUGAGGAUCACCCAUGUAUAUA | 37.8 | 76.8 | – | – |
| CAUAUAGUAGUGAGGAUAUGCGAAUAUAUAAUUAAGUAGAAGGCACAUGAGGAUCACCCAUGUAUAUUGUAAAG | 20.6 | 20.6 | – | – |
| AUUACAAUUGUAUACAUGAGGAUCACCCAUGUUAUAAGUCAUGAGGAUAUGGUAUUGUAGUUAUUCCAGAAGGCAUAUAGCUAA | – | – | 14.3 | 9.2 |
| AGAUAUGAUGCAGGAUAUCUAUCUUGAAUGAGGAGAGAAGGGCAAACAGAGACAUAAGCCUUAUUACAUGAGGAUCACCCAUGU | 10.1 | 8.83 | – | – |
| GCACGGUAAGUGAGGAUAUACCUCUGGAUACAGAGGUAGAAGGCACAUGAGGAUCACCCAUGUCUCAGCCGUGC | 16.3 | 78.2 | – | – |
| GGAUGACAAAGUCAUCCUCAACGGACAUGAGGAUCACCCAUGUAGGAUAUGCUACUCAAAGAGUAGCAGAAGGACAUGUGUCUU | 37.3 | 241 | – | – |
| GGUUUGCGGCAGGAUAUCCAUCCGCGGUAUGGUGGAGAAGGGCUGACAUGAGGAUCACCCAUGUGCGUCCUGGG | 26.6 | 38.4 | – | – |
| UAAUCUCAGAUAGGAUAUAUAGGAUGAUUUAAGACUGAACAUGAGGAUCACCCAUGUGAUUAUCUGUAGAAGGAUCAAUUACCC | – | – | 392 | 351 |
| GGUUGACAAAGUCAACCUUAACGAACAUGAGGAUCACCCAUGUAGGAUAUGCUACUCAAAGAGUAGCAGAAGGACAUGUGUCUU | 30 | 169 | – | – |
| AGAUCACAUGAGGAUCACCCAUGUCAGGAUAUGAUACUAUGUACUUCGGUACAUAGUAUCAGAAGGGAUAUGAA | 95.2 | 193 | – | – |

| Sequence | apparent Kd [1] [nM] | apparent Kd [2] [nM] | apparent Kd [3] [nM] | apparent Kd [4] [nM] |
| --- | --- | --- | --- | --- |
| UGUCGGAGCAGAGGAUAUUACAUGAGGAUCACCCAUGUAUGAGCCAAUAGCUGGAAACAGCAAUGUAAGAAGGCUGCUCCGACA | 19.1 | 206 | – | – |
| GCCUUACAUGAGGAUCACCCAUGUCAGGAUAUGUCAGAGUAGGUAAAACACCACUCUAAUAGAAGGGACAUGCA | 16.8 | 28.6 | – | – |
| GCCGGUUCCCUAGGAUAUGUACAUGAGGAUCACCCAUGUGCUUCUAGAGCCGGAGCAGGGCAUGUACAGAAGGAGGGUCGACCC | 6.47 | 7.39 | – | – |
| GUGGUCAGACAUGAGGAUCACCCAUGUGGAAUAAAUAAGGGACAGGAUAUUUAAUAUAGGAUAUAGAAGAAGGGUUGGUUGGUG | – | – | 106 | 138 |
| CACGGAUAGUAGAAGGGUGACAUGAGGAUCACCCAUGUACUUAUUUAUUUAUUACUAUUUGAUACACAGGAUAUACUAUCCGUG | – | – | 956 | 279 |
| UUAAAUCGAAACAUGAGGAUCACCCAUGUGUUGUAAUUAAUAUAGGAUAUGUGUAUACUUUUAUGACAGAAGGAUGAUAAUACU | – | – | 21.5 | 14.4 |
| UAGAUGUGAGGAUAUGGUAAAGAUAGAAUGAUGAAAGAACUCCAGAAGGCACAUGAGGAUCACCCAUGUAGAUG | 26.9 | 55 | – | – |
| AUGAGGUCAGGAUAUGCAUGGCGGGACUUGCGUCGUGGCGUGCAGAAGGGACAUGAGGAUCACCCAUGUGGAGU | 152 | 218 | – | – |
| CAGGUAGACUGAGGAUAUACAAAAGACCUAGUCUAUCUAGGUCAAAUCACAUGAGGAUCACCCAUGUAGAAGGCAGUCUGCCUG | 16.8 | 27.3 | – | – |
| UUAUUUUGUCAAGGAUAUGUAUUAUUGAUUUGAAAACAUGAGGAUCACCCAUGUAUAUGGUGGGAACAGAAGGUGAAUGGUGAA | 194 | 215 | – | – |
| GGUACUCAAAGAGUACCAAUACGAACAUGAGGAUCACCCAUGUAGGAUAUGCUACUCAAAGAGUAGCAGAAGGACAUGUGCCCU | 60.5 | 608 | – | – |
| GGUCCUUCUGUUAGGAUAUGCUAUGGGCUUCCGCAGUAGAAGGAACAUGAGGAUCACCCAUGUCCGAUGCCGUA | – | 121 | – | – |
| UGCUGACAAGGAUAUACUCGGGAUGCUAGUCGCGCAGUUGCACAUGAGGAUCACCCAUGUAGAAGGUGUCAGUA | 169 | 210 | – | – |
| CGGCAAGUCACAGGAUAUGGUGAUGUACAUGAGGAUCACCCAUGUCCGUCUUCUCUCACAAGAUGCCAGAAGGGUGACUUCCAG | – | – | 946 | 140 |
| ACUAGAUGAGGAUAUGCAUAUUUUCGUGUUCUUCUAGGUUAACAUGAGGAUCACCCAUGUAGAAGGCGUCUAUU | 20.6 | 38 | – | – |
| CAAAGUUGGUAAGGAUAUCCCACAUUAUUCUGACCCGUGCAAGCUACAUGAGGAUCACCCAUGUGGGAGAAGGUGCGUUAAAGC | 372 | 219 | – | – |
| GUAGCUCAUGAGAAGGCGAUCAUGAAACAUGAUCGAGGAUAUCAUGUAAACAUGAGGAUCACCCAUGUAUGGGUAUUAUGCUAC | – | – | 126 | 47.1 |
| GAUGAGGUAGGAUAUACGAGAAGAUAGGGUAGAUAGAGAACACAUGAGGAUCACCCAUGUAGAAGGACCAGUAG | 25.3 | 55.7 | – | – |
| AAAACAUGAGGAUCACCCAUGUUUAGAUCGGUCGAUAGAGGUGAGGAUAUACUAAGUUAAGGCUGGUAGAAGGCACUGGGUACA | – | – | 62.4 | 42 |
| AUUUUUUGUCAUGUACAUGAUGAACAUGAGGAUCACCCAUGUAGAAGGAAUUUUUUUAAGUUUAGUUAGGAUAUACAUAUAUUU | 16.6 | 10.8 | – | – |
| GGUACCAUCACAGGAUAUGCUUUCCUUUGGGAAGCAGAAGGGUGUAACAUGAGGAUCACCCAUGUGGUGCCAGGGCGCGAGCCC | – | – | 182 | 16.8 |
